4 molecules from ChEMBL document CHEMBL1122504, “Heterocyclic Quinones. 4. A new highly cytotoxic drug: 6,7-bis(1-aziridinyl)-5,8-quinazolinedione” (1983) can be followed below.

Values joined by “and” are separate entries in the source; they are usually repeats but may differ in a detail not shown here. Identical values can stand only once.

For this test, the system named is L1210. The test is described as follows: Concentration that decreases the growth rate of the L1210 cells by 50% after 48 hr of culture. It is filed as functional. To be noted: Mus musculus, L1210, 48 h; read-out: ID50 (the source's name). The method in brief: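 L1210 leukemia cells cultured with increasing drug concentrations for 48 h at 37 °C under 5% CO2. Percentage inhibition of control growth was fitted by least-squares linear regression against log dose, and the concentration lowering control growth by 50% was estimated from the regression equation.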
As to `COC1=CC(=O)c2ncncc2C1=O`, the IC50 is 0.593 µg/mL and 3.12 µM.
As to `COC1=C(Br)C(=O)c2ncncc2C1=O`, the IC50 is 0.889 µg/mL and 3.31 µM.
Regarding `O=C1C(N2CCCCC2)=CC(=O)c2ncncc21`, the IC50 is 0.359 µg/mL and 1.48 µM.
On to `COC1=C(N)C(=O)c2ncncc2C1=O`, for which the IC50 is 0.215 µg/mL and 1.05 µM.
